From PubChem BioAssay
PfG6PD inh: PfG6PD (Plasmodium falciparum) enzyme inhibition; PfGluPho enzyme, NADPH resazurin-diaphorase fluorescence; inhibition, % at 20 µM; 350,000 compounds, 0.78% hits; AID 504690;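 active = inhibition reaching at least a set limit at 20 µM in the primary screen, cut at about 59% in these data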;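 also: 0% = DMSO wells with substrate and 100% = DMSO wells lacking glucose-6-phosphate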
Exocytosis inh: lytic granule exocytosis inhibition; 360,000 compounds, 0.66% hits; AID 651702; inhibition, % at 10 µM; TALL-104 LAMP-1 surface exposure, flow cytometry; cells stimulated with thapsigargin and PMA;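 active = inhibition above about 55%, limit read from the data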
HKDC1 inhibitor: inhibitors of human hexokinase HKDC1. Q2TB90. recombinant HKDC1, G6PDH/diaphorase resazurin coupled fluorescence. inhibition, % at 20 µM. 340,000 compounds, 0.16% hits. AID 493160;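 active = inhibition above about 35% when tested at 20 µM, limit read from the data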;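 also: plate controls were DMSO wells with enzyme for no effect and DMSO wells lacking enzyme for full effect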
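Assay system: in-house recombinant HK5 (HKDC1) enzyme. Input: HKDC1 at 5 µg/mL. Medium: Tris pH 8.0 buffer with MgCl2, Tween-20, BSA, BME. Dosing: single 20 µM dose. Schedule: 90 min reaction incubation at room temperature, dark. Signal: resazurin-to-resorufin fluorescence via G6PDH and diaphorase coupling, 525/613 nm. Controls: DMSO-enzyme wells negative, buffer-substituted wells positive.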
ABHD5 PLIN5 PPI: inhibitors of human ABHD5-perilipin-5 interaction; inhibition, % at 4 µM; AID 602281; Split G. princeps luciferase complementation, luminescence, 4 h; Q00G26+Q8WTS1; 360,000 compounds, 0.78% hits;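 active = inhibition above the mean inhibition across every tested compound plus 3 SD, cut at about 22% in these data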;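 also: 0% = DMSO only wells and the 100% control is not disclosed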
PfG6PD confirm: confirmation of Plasmodium falciparum G6PD inhibitors | 2,400 compounds, 34% hits | shares compounds with PfG6PD inh | recombinant PfGluPho, NADPH-diaphorase-resazurin fluorescence | inhibition, % at 20 µM | AID 504753;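 active = inhibition of at least 50% at 20 µM in any single replicate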;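 also: 0% = DMSO with substrate and 100% = DMSO lacking glucose-6-phosphate substrate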
Diaphorase 10uM: inhibits diaphorase or oxidizes, flagging false PfG6PD hits; 820 compounds, 39% hits; shares compounds with PfG6PD inh; AID 504862; diaphorase-coupled resazurin reduction, fluorescence, NADPH 10 uM; inhibition, % at 20 µM;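 active = average inhibition reaching 50% or more with the compound at 20 µM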;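 also: resorufin red fluorescence formed as diaphorase reduces resazurin using NADPH; 0% = DMSO with enzyme and 100% = DMSO without enzyme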
Diaphorase 30uM: diaphorase inhibition or oxidation at 30 uM NADPH; shares compounds with PfG6PD inh; Diaphorase/resazurin coupled assay, resorufin fluorescence; inhibition, % at 20 µM; 820 compounds, 29% hits;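 active = inhibition averaging 50% or more, tested at 20 µM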;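 also: 0% = DMSO with enzyme and 100% = DMSO wells lacking diaphorase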
An asterisk follows results filed as active. Only some compounds are listed: those with a hit (about 2.2% of all), similar ones and a draw of the others.

How did Cc1c(C(=O)Nc2cccc([N+](=O)[O-])c2)cnn1-c1ccccc1 do in these assays?
PfG6PD inh: 74*; Exocytosis inh: 0; HKDC1 inhibitor: -1; ABHD5 PLIN5 PPI: -5; PfG6PD confirm: 27

What do the screens show for `CCOC(=O)c1n[nH]n2c1nc(=O)c1ccccc12`?
PfG6PD inh: 13; Exocytosis inh: 0; HKDC1 inhibitor: 0; ABHD5 PLIN5 PPI: -9

Results for COc1ccc([N+](=O)[O-])cc1/C=N/NC(=O)/C(=C\c1cccs1)NC(=O)c1ccccc1 ?
PfG6PD inh: 99*; Exocytosis inh: 2; HKDC1 inhibitor: -1; ABHD5 PLIN5 PPI: 11; PfG6PD confirm: 82*; Diaphorase 10uM: 86*; Diaphorase 30uM: 70*

What do the screens show for `C[C@]12CC[C@@H]3c4cc(O)c(O)cc4CC[C@H]3[C@@H]1CC[C@@H]2O`?
PfG6PD inh: 97*; Exocytosis inh: 0; HKDC1 inhibitor: -6; ABHD5 PLIN5 PPI: 21; PfG6PD confirm: 86*; Diaphorase 10uM: 28; Diaphorase 30uM: 14

What do the screens show for `Cc1ccc(OCCN2CCC2(C)C(=O)Nc2ccc3c(c2)OCCO3)cc1` (configuration not stated)?
Exocytosis inh: 0; ABHD5 PLIN5 PPI: 5

How did CCOC(=O)N=Nc1c2ccccc2c2nc3no[nH]c3nc12 do in these assays?
PfG6PD inh: 69*; Exocytosis inh: 26; HKDC1 inhibitor: 33; ABHD5 PLIN5 PPI: -10; PfG6PD confirm: 61*; Diaphorase 10uM: 51*; Diaphorase 30uM: 51*

How did Cn1cccc1C(=O)NC1CCCCC1 do in these assays?
PfG6PD inh: 1; Exocytosis inh: 2; HKDC1 inhibitor: 5; ABHD5 PLIN5 PPI: -4

How did Cc1ccc(-c2ccc(C(=O)NCc3ccc(Cl)cc3)o2)c2ccccc12 do in these assays?
PfG6PD inh: 61*; Exocytosis inh: 14; HKDC1 inhibitor: 21; ABHD5 PLIN5 PPI: 22*; PfG6PD confirm: 4

How did Cc1ccc(S(=O)(=O)N(CCCc2c(C)nc(N)[nH]c2=O)Cc2ccc([N+](=O)[O-])cc2)cc1 do in these assays?
PfG6PD inh: 62*; Exocytosis inh: -1; ABHD5 PLIN5 PPI: -10; PfG6PD confirm: 25

How did COc1ccc(/C=N/Nc2nnc(C)n2N)cc1OC do in these assays?
PfG6PD inh: 61*; Exocytosis inh: 4; HKDC1 inhibitor: 5; ABHD5 PLIN5 PPI: -27; PfG6PD confirm: 7

What do the screens show for `CCSc1nnc(NC(=O)c2ccc3c(c2)OCO3)s1`?
PfG6PD inh: 85*; Exocytosis inh: -2; HKDC1 inhibitor: -1; ABHD5 PLIN5 PPI: 3; PfG6PD confirm: 74*; Diaphorase 10uM: 68*; Diaphorase 30uM: 68*

Results for COc1cc(C(=O)O/N=C2\C=CC(=O)C=C2C)cc(OC)c1OC ?
PfG6PD inh: 67*; Exocytosis inh: 12; HKDC1 inhibitor: -7; ABHD5 PLIN5 PPI: 3; PfG6PD confirm: 63*; Diaphorase 10uM: 27; Diaphorase 30uM: 15

How did CN(Cc1ccccc1)S(=O)(=O)c1nnc(NC(=O)c2ccc(F)cc2)s1 do in these assays?
PfG6PD inh: 78*; Exocytosis inh: 0; HKDC1 inhibitor: -2; ABHD5 PLIN5 PPI: -5; PfG6PD confirm: 22

How did O=C(O)CC1(CC(=O)Nc2ccc3c(c2)C(=O)OC3)CCCCC1 do in these assays?
PfG6PD inh: -1; Exocytosis inh: -2; HKDC1 inhibitor: -2; ABHD5 PLIN5 PPI: 11

How did COc1ccc(OC)c(NC(=O)CS(=O)(=O)Cc2ccccc2)c1 do in these assays?
PfG6PD inh: 5; Exocytosis inh: -8; HKDC1 inhibitor: -4; ABHD5 PLIN5 PPI: -2

How did c1ccc(-c2sc3ccccc3c2-c2ccc(OCCN3CCOCC3)cc2)cc1 do in these assays?
PfG6PD inh: 2; Exocytosis inh: -3; HKDC1 inhibitor: -1; ABHD5 PLIN5 PPI: 6

How did CC(C)(C)NC(=O)C(c1cc2ccccc2o1)n1c(-c2ccc(-c3ccccc3)cc2)nc2ccccc21 (configuration not stated) do in these assays?
Exocytosis inh: 9; ABHD5 PLIN5 PPI: 2

What do the screens show for `Cc1ccc2nc3c(cc(S(=O)(=O)c4ccccc4)c(=N)n3C3CCCC3)c(=O)n2c1`?
PfG6PD inh: 69*; Exocytosis inh: -2; HKDC1 inhibitor: 2; ABHD5 PLIN5 PPI: 2; PfG6PD confirm: 34

What do the screens show for `c1ccc(NCc2nc3ccccc3n2CCOc2ccccc2)cc1`?
PfG6PD inh: 16; Exocytosis inh: 1; HKDC1 inhibitor: 17; ABHD5 PLIN5 PPI: 3

How did Cc1[nH]c(=S)c(C#N)c(C)c1CCC#N do in these assays?
PfG6PD inh: 69*; Exocytosis inh: 9; HKDC1 inhibitor: -3; ABHD5 PLIN5 PPI: -2; PfG6PD confirm: 51*; Diaphorase 10uM: 11; Diaphorase 30uM: -3

Results for CCOCc1cc(=O)[nH]c(SC)n1 ?
PfG6PD inh: -12; Exocytosis inh: 3; HKDC1 inhibitor: -6; ABHD5 PLIN5 PPI: -2

What do the screens show for `Nn1c(SCC(=O)Nc2cccnc2Cl)nnc1-c1ccccc1`?
PfG6PD inh: 62*; Exocytosis inh: 3; HKDC1 inhibitor: 4; ABHD5 PLIN5 PPI: 0; PfG6PD confirm: 50*; Diaphorase 10uM: 0; Diaphorase 30uM: 5

What do the screens show for `O=C(CC12CC3CC(CC(C3)C1)C2)NC(=S)Nc1ccc(CN2CCOCC2)cc1`?
PfG6PD inh: 19; Exocytosis inh: -1; HKDC1 inhibitor: 2; ABHD5 PLIN5 PPI: 0

What do the screens show for `CC(C)C(=O)N1CCN(c2ccc([N+](=O)[O-])c(NC(C)c3ccccc3)c2)CC1` (configuration not stated)?
PfG6PD inh: 81*; Exocytosis inh: -1; HKDC1 inhibitor: -4; ABHD5 PLIN5 PPI: 3; PfG6PD confirm: 36

What do the screens show for `CCOC(=O)C1(Cc2ccccc2)CCN(Cc2cccc3c2OCO3)CC1`?
PfG6PD inh: 15; Exocytosis inh: 5; HKDC1 inhibitor: -4; ABHD5 PLIN5 PPI: -4

What do the screens show for `COc1cc(Cl)ccc1NC(=O)COc1ccccc1C(=O)N1CCN(c2ccc(O)cc2)CC1`?
PfG6PD inh: 68*; Exocytosis inh: 6; HKDC1 inhibitor: -2; ABHD5 PLIN5 PPI: 9; PfG6PD confirm: 42

How did Cc1ccc2ccccc2[n+]1CCCS(=O)(=O)[O-] do in these assays?
PfG6PD inh: -1; Exocytosis inh: -4; HKDC1 inhibitor: -1; ABHD5 PLIN5 PPI: 3

Results for Cc1cc(NC(=O)CCN2CCC(C)CC2)ccc1Br ?
PfG6PD inh: 0; Exocytosis inh: 16; HKDC1 inhibitor: -2; ABHD5 PLIN5 PPI: 6

How did Cc1cccc(NC(=O)COC(=O)c2ccc3c(c2)OCO3)c1C do in these assays?
PfG6PD inh: 3; Exocytosis inh: -2; HKDC1 inhibitor: -3; ABHD5 PLIN5 PPI: -1
